Tests used:
[1] = system: MT2; test: (§1) Concentration required for causing death in 10% or less of cells in the absence of virus in MT2 cells infected with HIV-1 237288 strain; assay type: functional, Human immunodeficiency virus 1
In short: (§2)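 Cytotoxicity controls run alongside the Melbourne antiviral test: uninfected MT2 cells at 5 × 10⁴ per well in RF10, or PBMCs at 3.75 × 10⁵ per well in RF10/IL-2, exposed to duplicate drug dilutions made from a 20 mM stock in 60% v/v ethanol. Incubated 6–7 days at 37 °C, 5% CO₂, then viable cells counted by trypan blue exclusion. CC₁₀ is the highest concentration keeping counts ≥90% of the cell-only control.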

[2] = system: Human immunodeficiency virus 1; test: Concentration required for causing death in 10% or less of cells in the absence of virus in PBMC cells infected with HIV-1 237288 strain; assay type: functional; in short: as §2
[3] = molecular target: Human immunodeficiency virus type 1 protease (Human immunodeficiency virus 1) (UniProt Q72874); conditions: MT2
[4] = system: MT2; test: Concentration of compound causing death in 10% or less of cells in the absence of virus in MT2 cells infected with HIV-2 strain (ROD); assay type: functional, Homo sapiens; in short: as §2
[5] = system: MT2; test: as §1; assay type: functional, Homo sapiens; in short: as §2
[6] = molecular target: Human immunodeficiency virus type 1 protease (Human immunodeficiency virus 1) (UniProt Q72874); conditions: PBMC
[7] = molecular target: Human immunodeficiency virus type 1 protease (Human immunodeficiency virus 1, UniProt Q72874); test: Inhibitory constant against HIV-1 protease
[8] = system: MT2; test: Concentration which causing death in 10% or less of cells in the absence of virus in MT2 cells infected with HIV-1 strain 237288; in short: as §2
[9] = system: MT2; test: Concentration required for causing death in 10% or less of cells in the absence of virus on MT2 cells infected with HIV-1 strain 237288; assay type: functional, Homo sapiens; in short: as §2
[10] = molecular target: Human immunodeficiency virus type 1 protease (Human immunodeficiency virus 1) (UniProt Q72874); test: Inhibition of virion associated RT activity (90% decrease) relative to untreated, infected control on MT2 cells infected with HIV-1 237288 strain; assay type: cell-based
In short: (§3)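 Drug dilutions, from a 20 mM stock in 60% v/v ethanol, added in duplicate to MT2 cells (5 × 10⁴ in RF10) or PBMCs (3.75 × 10⁵ in RF10/IL-2). Virus added immediately after: HIV-1 #237288 or HIV-2 ROD, 200 TCID₅₀ for MT2 or 300 TCID₅₀ for PBMC. After 6–7 days at 37 °C, supernatant virus precipitated with PEG and virion RT counted by scintillation, as % of virus-only control. IC₅₀ and IC₉₀ are the concentrations giving 50% and 90% reduction.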

[11] = molecular target: Human immunodeficiency virus type 1 protease (Human immunodeficiency virus 1) (UniProt Q72874); test: Inhibition of virion associated RT activity relative to untreated, infected control in PBMC cells infected with HIV-1 237288 strain; assay type: cell-based; in short: as §3

**Q.** Which results are given for CC(C)(C)NC(=O)[C@@H]1CN(Cc2cccnc2)CCN1C[C@@H](O)C[C@@H](Cc1ccccc1)C(=O)N[C@H]1c2ccccc2C[C@H]1O.O?
**A.** CC10 [1]: 10000 nM; CC10 [2]: 10000 nM; IC90 [3]: 93 nM

**Q.** CC(C)CCN(C[C@@H](O)[C@@H]1Cc2ccc(cc2)OCCCCCC(=O)N[C@@H](C(C)C)C(=O)N1)S(=O)(=O)c1ccc(N)cc1 was tested. Which CC10 [4] did it give?
**A.** Its CC10 is 10000 nM.

**Q.** What about the CC10 [5] of the same molecule?
**A.** Its CC10 is 10000 nM.

**Q.** And the CC10 [2]?
**A.** Its CC10 is 50000 nM.

**Q.** What about the IC90 [3] of the same molecule?
**A.** The IC90 was 220 nM.

**Q.** What about the IC90 [6] of the same molecule?
**A.** Its IC90 is 880 nM.

**Q.** Which Ki [7] does the source give for CC[C@@H](C)[C@@H]1NC(=O)[C@@H](NC[C@@H](O)[C@H](Cc2ccccc2)NC(=O)[C@@H](NC(=O)c2ccc3ccccc3n2)C(C)C)Cc2ccc(cc2)OCCCNC1=O here?
**A.** The Ki was 0.3 nM.

**Q.** Which CC10 [8] does the source give for CC(C)CN(C[C@@H](O)[C@H](Cc1ccccc1)NC(=O)O[C@H]1CCOC1)S(=O)(=O)c1ccc(N)cc1 here?
**A.** The CC10 was 10000 nM.

**Q.** With CCC(C)[C@@H]1NC(=O)[C@@H](NC[C@@H](O)C[C@@H](Cc2ccccc2)C(=O)N[C@H]2c3ccccc3C[C@H]2O)Cc2ccc(cc2)OCCCCCNC1=O (stereo not given in full) as the molecule, how does the CC10 [4] read?
**A.** The CC10 was 30000 nM.

**Q.** What about the CC10 [9] of the same molecule?
**A.** The CC10 was 30000 nM.

**Q.** And the CC10 [2]?
**A.** Its CC10 is 50000 nM.

**Q.** And the IC90 [10]?
**A.** Its IC90 is 100 nM.

**Q.** And the IC90 [11]?
**A.** Its IC90 is 220 nM.
